Key:
[1] = biological target: T1, Amine oxidase [flavin-containing] B (Homo sapiens, UniProt P27338); experiment: Inhibition of human MAO-B expressed in baculovirus infected insect cell membranes using kynuramine as substrate after 15 to 20 mins by discontinuous fluorimetric method
T1 sequence (P27338 whole entry): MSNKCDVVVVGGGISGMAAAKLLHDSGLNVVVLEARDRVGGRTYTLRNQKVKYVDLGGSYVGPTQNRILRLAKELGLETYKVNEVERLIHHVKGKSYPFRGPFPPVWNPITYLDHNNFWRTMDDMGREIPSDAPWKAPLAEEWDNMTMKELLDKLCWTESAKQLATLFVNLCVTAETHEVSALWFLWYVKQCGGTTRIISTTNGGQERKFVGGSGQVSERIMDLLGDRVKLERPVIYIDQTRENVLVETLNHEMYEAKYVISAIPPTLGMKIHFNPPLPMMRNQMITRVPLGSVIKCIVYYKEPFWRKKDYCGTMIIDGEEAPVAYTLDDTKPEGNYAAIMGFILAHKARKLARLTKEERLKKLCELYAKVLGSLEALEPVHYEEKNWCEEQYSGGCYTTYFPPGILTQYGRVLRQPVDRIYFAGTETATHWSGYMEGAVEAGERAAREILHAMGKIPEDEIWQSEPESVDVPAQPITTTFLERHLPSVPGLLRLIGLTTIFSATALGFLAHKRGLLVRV

[2] = biological target: T1, Amine oxidase [flavin-containing] B; experiment: Inhibition of human MAO-B expressed in baculovirus infected insect cell membranes at 5 uM using kynuramine as substrate after 15 to 20 mins by discontinuous fluorimetric method relative to control
Method in brief: (§1)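 Single-point screen (10, 2 or 5 µM) on human recombinant membrane-bound MAO A or MAO B. Kynuramine was used at 2×KM (KM 30 µM for MAO A, 20 µM for MAO B) in 50 mM potassium phosphate, pH 7.4, 37°C for 20 min, started with enzyme and stopped with 2 N NaOH. 4-Hydroxyquinoline was read fluorimetrically (Ex 320, Em 405 nm) as % of no-inhibitor control; at least two independent experiments in duplicate.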

[3] = biological target: T2, Amine oxidase [flavin-containing] A (Homo sapiens, UniProt P21397); experiment: Inhibition of human MAO-A expressed in baculovirus infected insect cell membranes using kynuramine as substrate after 15 to 20 mins by discontinuous fluorimetric method
T2 sequence (P21397 whole entry): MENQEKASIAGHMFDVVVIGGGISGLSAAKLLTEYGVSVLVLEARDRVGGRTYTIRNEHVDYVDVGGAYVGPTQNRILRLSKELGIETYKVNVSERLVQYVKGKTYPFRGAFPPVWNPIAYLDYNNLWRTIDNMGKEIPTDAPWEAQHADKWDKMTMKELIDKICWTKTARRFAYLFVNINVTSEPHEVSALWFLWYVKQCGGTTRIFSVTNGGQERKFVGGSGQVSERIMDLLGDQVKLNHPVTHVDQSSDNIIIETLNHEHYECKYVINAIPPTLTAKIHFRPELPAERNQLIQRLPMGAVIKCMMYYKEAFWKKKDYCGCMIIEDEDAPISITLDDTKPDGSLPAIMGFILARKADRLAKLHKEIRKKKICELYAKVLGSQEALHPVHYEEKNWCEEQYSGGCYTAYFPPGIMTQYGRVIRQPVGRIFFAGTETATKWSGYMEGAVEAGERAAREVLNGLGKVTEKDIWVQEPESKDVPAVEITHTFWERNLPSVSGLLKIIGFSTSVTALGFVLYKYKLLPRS
Method in brief: (§2)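 Human recombinant membrane-bound MAO A and MAO B were tested with inhibitor at 0.001–100 µM and kynuramine at 2×KM. Conditions were 50 mM potassium phosphate, pH 7.4, 20 min at 37°C, no preincubation, with NaOH stop and fluorimetric 4-hydroxyquinoline read-out. IC50 came from a three-parameter log-inhibitor fit with the bottom fixed at zero, from at least three independent experiments in at least duplicate. SI = IC50 MAO A / IC50 MAO B.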

Homo sapiens = species on record: Homo sapiens; experiment: Selectivity index, ratio of IC50 for human MAO-A expressed in baculovirus infected insect cell membranes without preincubation with enzyme to IC50 for human MAO-B expressed in baculovirus infected insect cell membranes without preincubation with enzyme; method in brief: as §2
[4] = biological target: T1, Amine oxidase [flavin-containing] B; experiment: Inhibition of human MAO-B expressed in baculovirus infected insect cell membranes using kynuramine as substrate preincubated for 30 mins followed by substrate addition measured after 15 to 20 mins by discontinuous fluorimetric method
[5] = biological target: T1, Amine oxidase [flavin-containing] B; experiment: Reversible inhibition of human MAO-B expressed in baculovirus infected insect cell membranes using excess of kynuramine substrate preincubated for 30 to 60 mins followed by 50 fold compound dilution by fluorimetric method
Method in brief: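 MAO B (10 ng/µL) was preincubated with inhibitor at 10× IC50 for 0, 30 or 60 min at 37°C. […] Residual activity was measured fluorimetrically at saturating kynuramine (10×KM), as % of the matched no-inhibitor control. Data are from at least two independent experiments in duplicate, global fit.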

Histamine H3 receptor [6] = biological target: T3, Histamine H3 receptor (Homo sapiens, UniProt Q9Y5N1); experiment: Displacement of [3H]-N-alpha-methylhistamine from human H3R expressed in HEK293 cell membranes after 90 mins by liquid scintillation counting method
Method in brief: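 Membranes (20 µg) from HEK-293 cells stably expressing human H3R were incubated with 2 nM [3H]-N-α-methylhistamine and at least seven test concentrations. Incubation was 90 min at room temperature, with shaking, in 75 mM Tris/HCl (pH 7.4), 12.5 mM MgCl2 and 100 mM NaCl. Nonspecific binding used 10 µM pitolisant. Counting was by liquid scintillation; Ki came from Cheng-Prusoff on one-site competition fits, at least in duplicate.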

[7] = biological target: T1, Amine oxidase [flavin-containing] B; experiment: Inhibition of human MAO-B expressed in baculovirus infected insect cell membranes at 10 uM using kynuramine as substrate by continuous spectrophotometric method relative to control
[8] = biological target: T2, Amine oxidase [flavin-containing] A; experiment: Inhibition of human MAO-A expressed in baculovirus infected insect cell membranes at 10 uM using kynuramine as substrate by continuous spectrophotometric method relative to control
[9] = biological target: T1, Amine oxidase [flavin-containing] B; experiment: Inhibition of human MAO-B expressed in baculovirus infected insect cell membranes at 2 uM using kynuramine as substrate after 15 to 20 mins by discontinuous fluorimetric method relative to control; method in brief: as §1
Histamine H3 receptor [10] = biological target: T3, Histamine H3 receptor; experiment: Displacement of [125I]iodoproxyfan from human H3R expressed in CHOK1 cell membranes after 60 mins by gamma counting method

T3 sequence (Q9Y5N1 whole entry): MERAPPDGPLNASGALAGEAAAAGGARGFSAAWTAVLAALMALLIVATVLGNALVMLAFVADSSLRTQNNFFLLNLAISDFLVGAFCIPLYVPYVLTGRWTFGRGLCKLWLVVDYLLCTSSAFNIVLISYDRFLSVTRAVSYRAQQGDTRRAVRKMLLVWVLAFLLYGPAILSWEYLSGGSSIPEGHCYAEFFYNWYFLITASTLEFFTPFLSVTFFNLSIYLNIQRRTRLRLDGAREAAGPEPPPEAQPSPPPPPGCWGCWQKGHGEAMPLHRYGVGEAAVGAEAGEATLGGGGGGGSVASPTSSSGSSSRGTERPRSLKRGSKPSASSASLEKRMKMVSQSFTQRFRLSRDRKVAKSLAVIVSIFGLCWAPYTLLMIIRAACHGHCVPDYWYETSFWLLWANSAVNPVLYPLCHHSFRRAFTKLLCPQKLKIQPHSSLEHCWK

SMILES | IC50 [1] [µM] | inhibition at 5 µM [2] [%] | IC50 [3] [µM] | Ratio IC50 (Homo sapiens) | IC50 [4] [µM] | inhibition (INH) [5] | Ki (Histamine H3 receptor [6]) [µM] | inhibition at 10 µM [7] [%] | inhibition at 10 µM [8] [%] | inhibition at 2 µM [9] [%] | Ki (Histamine H3 receptor [10]) [µM]
O=C1/C(=C/c2ccc(OCCCN3CCCCC3)cc2)Cc2cc(OCc3ccc(Br)cc3)ccc21 | 0.276 | 76 to 100 | > 10 | > 36 | 0.262 | Active | 0.0065 | – | – | – | –
O=C1/C(=C/c2ccc(OCCCN3CCCCC3)cc2)Cc2ccccc21 | – | – | – | – | – | – | 0.0021 | 51 to 75 | ≤ 25 | – | –
COc1ccc2c(c1)C(=O)/C(=C/c1ccc(OCCCN3CCCCC3)cc1)C2 | – | – | – | – | – | – | 0.011 | 51 to 75 | 51 to 75 | – | –
O=C1/C(=C/c2ccc(OCCCN3CCCCC3)cc2)Cc2ccc(OCc3ccc(Br)cc3)cc21 | 1.46 | – | 5.51 | 3.7 | 0.232 | Active | 0.032 | – | – | 51 to 75 | –
O=C1CCc2ccc(OCCCN3CCCCC3)cc21 | – | – | – | – | – | – | 0.304 | 51 to 75 | ≤ 25 | – | –
O=C1/C(=C/c2ccccc2)Cc2ccc(OCCCN3CCCCC3)cc21 | – | – | – | – | – | – | 0.039 | 51 to 75 | ≤ 25 | – | –
O=C(c1ccc(OCCCN2CCCCC2)cc1)C1CC1 | 3.88 | – | > 50 | > 12 | – | – | 0.011 | – | – | – | 0.0016
O=C1/C(=C/c2ccc(OCCCN3CCCCC3)cc2)Cc2cc(F)ccc21 | 1.93 | – | 9.18 | 4.8 | 0.541 | Active | 0.0022 | 76 to 100 | – | – | –
O=C1CCc2ccc(OCCN3CCCC3)cc21 | – | – | – | – | – | – | 6.12 | 26 to 50 | ≤ 25 | – | –
O=C1CCc2cc(OCCCN3CCCCC3)ccc21 | – | – | – | – | – | – | 0.159 | 26 to 50 | ≤ 25 | – | –
O=C1CCc2cc(OCCN3CCCC3)ccc21 | – | – | – | – | – | – | 0.345 | ≤ 25 | 26 to 50 | – | –
O=C1CCc2cc(OCCN3CCCCC3)ccc21 | – | – | – | – | – | – | 0.205 | 26 to 50 | ≤ 25 | – | –
COc1ccc2c(c1)C/C(=C\c1ccc(OCCCN3CCCCC3)cc1)C2=O | – | – | – | – | – | – | 0.033 | 51 to 75 | ≤ 25 | – | –
O=C1/C(=C/c2ccccc2)Cc2cc(OCCCN3CCCCC3)ccc21 | – | – | – | – | – | – | 0.0039 | 51 to 75 | ≤ 25 | – | –
O=C1/C(=C/c2ccccc2)Cc2ccc(OCCN3CCCCC3)cc21 | – | – | – | – | – | – | 0.696 | 76 to 100 | ≤ 25 | – | –

Source: ChEMBL document CHEMBL4196042, “Novel indanone derivatives as MAO B/H3R dual-targeting ligands for treatment of Parkinson's disease” (Eur J Med Chem, 2018)
